This note sets out measurements from ChEMBL document CHEMBL4219084, “Design, synthesis and biological assessment of N-adamantyl, substituted adamantyl and noradamantyl phthalimidines for nitrite, TNF-α and angiogenesis inhibitory activities” (Bioorg Med Chem, 2018).

Structures are written as SMILES.

The subject of series [1] is RAW264.7. Briefly: Antiinflammatory activity in mouse RAW264.7 cells assessed as reduction in LPS-induced nitrite production by measuring nitrite levels at 30 uM pretreated for 1 hr followed by LPS-challenge measured after 20 to 24 hrs by Griess assay relative to control. In kind it is functional. More on the design: scale not given: the % may be the effect or the level left. An outline of the steps:
(§1)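 RAW 264.7 cells in DMEM with 10% FBS and penicillin/streptomycin, 37 °C, 5% CO2, seeded at 200×10^3 per well in 24-well plates. Media replaced at 24 h. Compound in DMSO (0.5% final) added 2 h later, then LPS 60 ng/ml 1 h after that. Media collected 20–24 h after LPS. 3–4 wells per concentration, expressed as % of DMSO vehicle control (mean ± SE).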
On the technique in general: The Griess reaction detects nitrite, a stable product of nitric oxide.

For series [2], the system named is RAW264.7. The experiment in a line: Antiinflammatory activity in mouse RAW264.7 cells assessed as reduction in LPS-induced TNFalpha production by measuring TNFalpha levels at 30 uM pretreated for 1 hr followed by LPS-challenge measured after 20 to 24 hrs by ELISA relative to control. Also on record: scale not given: the % may be the effect or the level left. Type of series: functional. The essentials:
as §1

Series [3] in a line: Cytotoxicity against LPS-induced mouse RAW264.7 cells assessed as cell viability at 30 uM pretreated for 1 hr followed by LPS-challenge measured after 20 to 24 hrs by CellTiter 96 aqueous non-radioactive cell proliferation assay. In kind it is cell-based. The settings on record: LPS-induced RAW264.7 cells, read-out: Activity. The essentials:
as §1

For series [4], the species on record is Danio rerio. Briefly: Antiangiogenic activity in 24 hrs post fertilized zebra fish embryo harboring fli1:EGFP assessed as number of intersegmental vessel at 10 ug/ml after 24 hrs by fluorescence microscopic analysis. Type of series: functional. An outline of the steps: (§2)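 fli1:EGFP transgenic zebrafish embryos, identified by fluorescence, manually dechorionated at 24 h post fertilization and placed in plates with compound diluted in tank water, vehicle controls alongside. After 24 h exposure, embryos anaesthetized with 0.1% tricaine and intersegmental vessels scored for length (µm) and number. Values given as mean ± S.E.M.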

Series [5] is filed under the species Danio rerio. Briefly: Antiangiogenic activity in 24 hrs post fertilized zebra fish embryo harboring fli1:EGFP assessed as intersegmental vessel length at 10 ug/ml after 24 hrs by fluorescence microscopic analysis. Type of series: functional. The essentials:
as §2

Series [6] is filed under the species Danio rerio. The experiment in a line: Toxicity in 24 hrs post fertilized zebra fish embryo harboring fli1:EGFP at >50 ug/ml. Type of series: organism-based. The settings on record: zebrafish, in vivo.
The species entered for series [7] is Danio rerio. Briefly: Antiangiogenic activity in 24 hrs post fertilized zebra fish embryo harboring fli1:EGFP assessed as intersegmental vessel length after 24 hrs by fluorescence microscopic analysis. Type of series: functional, organism-based. An outline of the steps: as §2
Series [8] can be described thus: Solubility of the compound in DMEM media at 30 uM. In kind it is physicochemical.
Series [9] is filed under the species Danio rerio. The experiment in a line: Antiangiogenic activity in 24 hrs post fertilized zebra fish embryo harboring fli1:EGFP assessed as intersegmental vessel length at 5 ug/ml after 24 hrs by fluorescence microscopic analysis. Type of series: functional. The essentials:
as §2

The species named for series [10] is Danio rerio. Briefly: Antiangiogenic activity in 24 hrs post fertilized zebra fish embryo harboring fli1:EGFP assessed as number of intersegmental vessel at 5 ug/ml after 24 hrs by fluorescence microscopic analysis. In kind it is functional. The essentials:
as §2

The species entered for series [11] is Danio rerio. The experiment in a line: Toxicity in 24 hrs post fertilized zebra fish embryo harboring fli1:EGFP at >5 ug/ml. In kind it is organism-based. As to conditions: zebrafish, in vivo.

On to `O=C1c2cccc([N+](=O)[O-])c2CN1CC12CC3CC(CC(C3)C1)C2`, for which the Activity is recorded as 55% in the series on RAW264.7 [1] and 77% in the series on RAW264.7 [2]. The viability at 30 µM in series [3] was 92%.
As to `O=C1c2ccccc2CN1C1C2CC3CC(C2)CC1C3` (stereo not drawn), the Activity in the series with RAW264.7 [1] is listed as 62%; in the series with RAW264.7 [2], 58%. Moreover, the viability at 30 µM in series [3] is 75%.
Turning to `Nc1cccc2c1CN(C1C3CC4CC(C3)CC1C4)C2=O` (stereo not drawn), the Activity was 72% in the series with RAW264.7 [1]; 14 in the series filed under Danio rerio [4]; 101% in the series with RAW264.7 [2]; 42.1 um in the series listed under Danio rerio [5]; “Toxic” in the series filed under Danio rerio [6]; “Dose-dependent effect” in the series listed under Danio rerio [7]. Moreover, the viability at 30 µM in [3] is 99%.
With `CC(N1Cc2ccccc2C1=O)C12CC3CC(CC(C3)C1)C2` (stereo not drawn), the figures for the Activity in the series with RAW264.7 [1] and with RAW264.7 [2] were 52% and 55%, respectively. Further, the viability at 30 µM in series [3] is 82%.
In the same order, the values of `O=C1c2cccc([N+](=O)[O-])c2CN1C12CC3CC(CC(O)(C3)C1)C2` are 94%, 91% and 107%.
With `O=C1c2cccc([N+](=O)[O-])c2CN1C12CC3CC(CC1C3)C2`, the Activity in the series with RAW264.7 [1] was 49%; in the series filed under Danio rerio [4], 8.6; in the series on RAW264.7 [2] it was 90%; in the series filed under Danio rerio [5] it was 42.8 um; in the series filed under Danio rerio [6], “Toxic”; in the series filed under Danio rerio [7] it was “Dose-dependent effect”. Also, the viability at 30 µM in series [3] amounted to 92%.
For the molecule `O=C1c2ccccc2CN1CC12CC3CC(CC(C3)C1)C2`, the Activity amounted to 50% with RAW264.7 [1], 18.2 in the series filed under Danio rerio [4], 59% with RAW264.7 [2] and 83.1 um in the series filed under Danio rerio [5]. Further, in series [3], the viability at 30 µM amounted to 81%.
Regarding `CC(N1Cc2ccccc2C1=S)C12CC3CC(CC(C3)C1)C2` (stereo not drawn), the figures for the Activity with RAW264.7 [1] and with RAW264.7 [2] were 52% and 90%, respectively. Besides, the solubility entry in series [8] is reported as “Insoluble”. The viability at 30 µM in [3] turned out to be 84%.
Turning to `S=C1c2ccccc2CN1C12CC3CC(CC1C3)C2`, the solubility result in series [8] is recorded as “Insoluble”. Moreover, the Activity with RAW264.7 [2] is on record as 85%. Also, the viability at 30 µM in [3] was 94%.
Regarding `O=C1c2ccccc2CN1C12CC3CC(CC1C3)C2`, the Activity in the series with RAW264.7 [2] is recorded as 52%. Besides, the viability at 30 µM in [3] turned out to be 74%.
As for `CC(N1Cc2c(cccc2[N+](=O)[O-])C1=S)C12CC3CC(CC(C3)C1)C2` (stereo not drawn), the Activity in the series with RAW264.7 [1] was determined as 11.5%; in the series listed under Danio rerio [4], 22; in the series on RAW264.7 [2], 96%; in the series listed under Danio rerio [5], 86.4 um. Moreover, the viability at 30 µM in series [3] is 83%.
As for `CC(N1Cc2c(cccc2[N+](=O)[O-])C1=O)C12CC3CC(CC(C3)C1)C2` (stereo not drawn), the Activity with RAW264.7 [1] was 35%; in the series with RAW264.7 [2], 72%. For the same molecule, the viability at 30 µM in series [3] was 81%.
Take `O=C1c2ccccc2CN1C12CC3CC(CC(O)(C3)C1)C2`: the Activity was determined as 101% in the series with RAW264.7 [1], 19.5 in the series listed under Danio rerio [4], 80% in the series on RAW264.7 [2] and 105.1 um in the series listed under Danio rerio [5]. Also, the viability at 30 µM in series [3] stood at 98%.
Consider `O=C1c2cccc([N+](=O)[O-])c2CN1C12CC3CC(CC(C3)C1)C2`, for which the Activity in the series with RAW264.7 [1] is recorded as 40%; in the series with RAW264.7 [2] it was 86%. Besides, in [8], the solubility result is “Insoluble”. In series [3], the viability at 30 µM is 114%.
For `O=C1c2cccc([N+](=O)[O-])c2CN1C1C2CC3CC(C2)CC1C3` (stereo not drawn), the Activity in the series listed under Danio rerio [9] was 48.2 um; in the series on RAW264.7 [1], 9.2%; in the series on RAW264.7 [2] it was 65%; in the series listed under Danio rerio [10], 14.6; in the series listed under Danio rerio [11], “Toxic”. Further, the viability at 30 µM in series [3] amounted to 82%.
